Data published in ChEMBL document CHEMBL1122207, “Antitumor agents. 2. Bisguanylhydrazones of anthracene-9,10-dicarboxaldehydes” (1982).

Tests used:
Type in all cases: functional
[1] = test system: Mus musculus; assay: Percent increase in median life span of BDF1 mice with P-388 leukemia at dose 50 mg/kg administered intraperitoneally; conditions: BDF1, P388, ip, route intraperitoneal
[2] = species: Mus musculus; assay: Anticancer activity measured as the number of survivors of the total treated mice with P-388 leukemia at 30 days.
Method in brief: (§1)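 BDF1 or CDF1 mice given 10^6 ascitic P-388 leukemia cells ip, then treated ip on days 1, 5 and 9. Cures are survivors over total treated at 30 days.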

[3] = species: Mus musculus; assay: Number of survivors of the total treated mice with B-16 melanoma, at 60 days.
Method in brief: (§2)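 BDF1 mice were implanted ip with a homogenate from 0.05 g of B-16 melanoma and dosed ip on days 1-9. Cures are survivors over total at 60 days.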

[4] = test system: Mus musculus; assay: Percent increase in median life span of BDF1 mice with B-16 melanoma at dose 12.5 mg/kg administered intraperitoneally; conditions: BDF1, B16, ip, route intraperitoneal
Method in brief: (§3)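 BDF1 mice were implanted ip with a homogenate from 0.05 g of B-16 melanoma. Ip dosing ran on days 1-9, starting 24 h after implant, in dose-response studies following NCI protocols. The read-out was percent increase in life span (ILS). T/C ≥125% was taken as significant.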

[5] = test system: Mus musculus; assay: Percent increase in median life span of BDF1 mice with B-16 melanoma at dose 50 mg/kg administered intraperitoneally; conditions: BDF1, B16, ip, route intraperitoneal; method in brief: as §3
[6] = test system: Mus musculus; assay: Percent increase in median life span of BDF1 mice with B-16 melanoma at dose 12 mg/kg administered intraperitoneally; conditions: BDF1, B16, ip, route intraperitoneal; method in brief: as §3
[7] = test system: Mus musculus; assay: Percent increase in median life span of BDF1 mice with P-388 leukemia at dose 25 mg/kg administered intraperitoneally; conditions: BDF1, P388, ip, route intraperitoneal
[8] = test system: Mus musculus; assay: Percent increase in median life span of BDF1 mice with P-388 leukemia at dose 12.5 mg/kg administered intraperitoneally; conditions: BDF1, P388, ip, route intraperitoneal
[9] = test system: Mus musculus; assay: Percent increase in median life span of BDF1 mice with P-388 leukemia at dose 200 mg/kg administered intraperitoneally; conditions: BDF1, P388, ip, route intraperitoneal
[10] = test system: Mus musculus; assay: Percent increase in median life span of BDF1 mice with B-16 melanoma at dose 25 mg/kg administered intraperitoneally; conditions: BDF1, B16, ip, route intraperitoneal; method in brief: as §3
[11] = species: Mus musculus; assay: Cures is the number of survivors of the total treated mice (6) with P-388 leukemia, at 30 days.; method in brief: as §1
[12] = species: Mus musculus; assay: Cures is the number of survivors of the total treated mice (12) with P-388 leukemia, at 30 days.; method in brief: as §1
[13] = test system: Mus musculus; assay: Percent increase in median life span of BDF1 mice with B-16 melanoma administered intraperitoneally; method in brief: as §3
[14] = test system: Mus musculus; assay: Percent increase in median life span of BDF1 mice with P-388 leukemia administered intraperitoneally
[15] = species: Mus musculus; assay: Cures is the number of survivors of the total treated mice (10) with B-16 melanoma, at 60 days.; method in brief: as §2
[16] = test system: Mus musculus; assay: Percent increase in median life span of BDF1 mice with P-388 leukemia at dose 6.25 mg/kg administered intraperitoneally; conditions: BDF1, P388, ip, route intraperitoneal
[17] = test system: Mus musculus; assay: Percent increase in median life span of BDF1 mice with B-16 melanoma at dose 3.1 mg/kg administered intraperitoneally; conditions: BDF1, B16, ip, route intraperitoneal; method in brief: as §3

COc1ccc(OC)c2c(/C=N/NC3=NCCN3)c3ccccc3c(/C=N/NC3=NCCN3)c12.Cl.Cl
ILS at 50 mg/kg [1]: 50%
Cures [2]: 0
Cures [3]: 0
ILS at 12.5 mg/kg [4]: 64%

CC1(C)CCC(C)(C)NC(N/N=C/c2c3ccccc3c(/C=N/NC3=NC(C)(C)CCC(C)(C)N3)c3ccccc23)=N1.Cl.Cl
ILS at 50 mg/kg [1]: 0%
Cures [2]: 0

CCCCC1(CCCC)CN=C(N/N=C/c2c3ccccc3c(/C=N/NC3=NCC(CCCC)(CCCC)CN3)c3ccccc23)NC1.Cl.Cl
ILS at 50 mg/kg [5]: 0%
Cures [3]: 0

C(=N\NC1=NCCCCC1)/c1c2ccccc2c(/C=N/NC2=NCCCCC2)c2ccccc12.Cl.Cl
Cures [2]: 0
ILS at 12 mg/kg [6]: 35%
Cures [3]: 0
ILS at 25 mg/kg [7]: 95%

C(=N\NC1=NCCN1)/C1c2ccccc2C(/C=N/NC2=NCCN2)c2ccccc21.Cl.Cl (stereo unspecified)
ILS at 12.5 mg/kg [8]: 72%
Cures [3]: 0
ILS at 12.5 mg/kg [4]: 100%

CCCCCCCCCCCCCCCC/N=C(\N)N/N=C/c1c2ccccc2c(/C=N/N/C(N)=N/CCCCCCCCCCCCCCCC)c2ccccc12.Cl.Cl
ILS at 50 mg/kg [5]: 0%
Cures [2]: 0
Cures [3]: 0
ILS at 200 mg/kg [9]: 0%

CN1CCN(/N=C/c2c3ccccc3c(/C=N/N3CCN(C)CC3)c3ccccc23)CC1.Cl.Cl
Cures [2]: 0
ILS at 200 mg/kg [9]: 0%

Cc1cc2c(cc1C)C(/C=N/NC1=NCCN1)c1ccccc1C2/C=N/NC1=NCCN1 (stereo unspecified)
ILS at 50 mg/kg [1]: 73%

Cl.Cl.N=C(NCc1cccs1)N/N=C/c1c2ccccc2c(/C=N/NC(=N)NCc2cccs2)c2ccccc12
ILS at 50 mg/kg [1]: 90%
Cures [2]: 0
ILS at 12 mg/kg [6]: 75%
Cures [3]: 0

Cl.Cl.Cl.Cl.N=C(NCc1ccccn1)N/N=C/c1c2ccccc2c(/C=N/NC(=N)NCc2ccccn2)c2ccccc12
ILS at 50 mg/kg [1]: 95%
Cures [2]: 0
ILS at 25 mg/kg [10]: 74%
Cures [3]: 0

Cl.Cl.Cl.Cl.N=C(NCc1cccnc1)N/N=C/c1c2ccccc2c(/C=N/NC(=N)NCc2cccnc2)c2ccccc12
Cures [11]: 1
ILS at 25 mg/kg [10]: 77%
Cures [3]: 0
ILS at 25 mg/kg [7]: 114%

Cl.Cl.Cl.Cl.N=C(NCc1ccncc1)N/N=C/c1c2ccccc2c(/C=N/NC(=N)NCc2ccncc2)c2ccccc12
Cures [2]: 0
ILS at 25 mg/kg [10]: 78%
ILS at 12.5 mg/kg [8]: 90%
Cures [3]: 0

C(=C\c1c2ccccc2c(/C=C/C=N/NC2=NCCN2)c2ccccc12)/C=N/NC1=NCCN1.Cl.Cl
Cures [2]: 0
ILS at 25 mg/kg [10]: 46%
Cures [3]: 0
ILS at 200 mg/kg [9]: 36%

CC1(/C=N/NC2=NCCN2)c2ccccc2C(C)(/C=N/NC2=NCCN2)c2ccccc21 (stereo unspecified)
ILS at 50 mg/kg [5]: 0%
ILS at 200 mg/kg [9]: 0%

C(=N\NC1=NCCCN1)/c1c2ccccc2c(/C=N/NC2=NCCCN2)c2ccccc12.Cl.Cl
ILS at 12 mg/kg [6]: 106%
Cures [12]: 1
ILS at 12.5 mg/kg [8]: 82%
Cures [3]: 0

CC(C)(C)c1ccc2c(/C=N/NC3=NCCN3)c3ccccc3c(/C=N/NC3=NCCN3)c2c1.Cl.Cl
Cures [2]: 0
Cures [3]: 0
ILS [13]: 0%
ILS [14]: 0%

CN(C)CC(=O)N/N=C/c1c2ccccc2c(/C=N/NC(=O)CN(C)C)c2ccccc12.Cl.Cl
Cures [2]: 0
ILS at 200 mg/kg [9]: 0%

Cl.Cl.N/C(=N\N=C\c1c2ccccc2c(/C=N/N/C(N)=N/CCO)c2ccccc12)NCCO
Cures [15]: 1
Cures [2]: 0
ILS at 12 mg/kg [6]: 80%
ILS at 25 mg/kg [7]: 90%

COc1ccc(OC)c2c1C(/C=N/NC1=NCCN1)c1ccccc1C2/C=N/NC1=NCCN1 (stereo unspecified)
ILS at 200 mg/kg [9]: 0%

C(/CCc1c2ccccc2c(CC/C=N/NC2=NCCN2)c2ccccc12)=N\NC1=NCCN1.Cl.Cl
ILS at 50 mg/kg [1]: 30%
ILS at 50 mg/kg [5]: 0%
Cures [2]: 0
Cures [3]: 0

Cl.Cl.Fc1ccc2c(/C=N/NC3=NCCN3)c3ccccc3c(/C=N/NC3=NCCN3)c2c1
ILS at 6.25 mg/kg [16]: 123%
Cures [15]: 4
Cures [12]: 3
ILS at 3.1 mg/kg [17]: 183%

Cl.Cl.S=C(NCCN1CCOCC1)N/N=C/c1c2ccccc2c(/C=N/NC(=S)NCCN2CCOCC2)c2ccccc12
ILS at 50 mg/kg [1]: 80%
Cures [15]: 1
Cures [2]: 0
ILS at 12 mg/kg [6]: 103%

Cl.Cl.S=C(NCCN1CCCCC1)N/N=C/c1c2ccccc2c(/C=N/NC(=S)NCCN2CCCCC2)c2ccccc12
ILS at 50 mg/kg [1]: 58%
Cures [2]: 0
ILS [13]: 0%

CC(C)CN(CC/N=C(\S)N/N=C/c1c2ccccc2c(/C=N/N/C(S)=N/CCN(CC(C)C)CC(C)C)c2ccccc12)CC(C)C.Cl.Cl
Cures [2]: 0
ILS at 25 mg/kg [7]: 33%
